Data published in ChEMBL document CHEMBL1926550, “Synthesis and antibacterial activity of naphthyridone derivatives containing mono/difluoro-methyloxime pyrrolidine scaffolds” (2012).
Converted amounts (≈) assume the structure as drawn.

Tested on: Staphylococcus aureus
Assay: Antibacterial activity against methicillin-resistant Staphylococcus aureus 10-2 after 18 hrs by two fold serial dilution method
Format: functional
Details: 10-2, 18 h
Summary of the method: (§1)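 Agar two-fold serial dilution in melted Mueller-Hinton agar, 128 to 0.008 μg/mL. Plates inoculated with 10⁴ cfu, incubated 35 °C for 18 h. MIC taken as lowest concentration giving no visible growth on the plate.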

SMILES | MIC [µg/mL]
NCC1CN(c2nc3c(cc2F)c(=O)c(C(=O)O)cn3C2CC2)C/C1=N\OC(F)F (racemic) | 1 (≈ 2.35 µM)

Tested on: Staphylococcus aureus
Assay: Antibacterial activity against methicillin-sensitive Staphylococcus aureus 10-3 after 18 hrs by two fold serial dilution method
Format: functional
Details: 10-3, 18 h
Summary of the method: (§2)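 Agar two-fold serial dilution in melted Mueller-Hinton agar, final concentrations 128 down to 0.008 μg/mL. Plates inoculated with 10⁴ cfu and incubated at 35 °C for 18 h. MIC taken as the lowest concentration giving no visible growth on the plate.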

SMILES | MIC [µg/mL]
NCC1CN(c2nc3c(cc2F)c(=O)c(C(=O)O)cn3C2CC2)C/C1=N\OC(F)F (racemic) | 0.06 (≈ 0.141 µM)

Tested on: Staphylococcus aureus
Assay: Antibacterial activity against methicillin-resistant Staphylococcus aureus 10-2 infected KM mouse systemic infection model assessed as decrease in mouse mortality administered orally twice after 1 and 4 hrs post infection measured up to 7 days
Format: functional
Details: 10-2, po
Summary of the method: (§3)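 Strains grown on MH agar at 35 °C for 18 h, suspended in gastric mucin. Male KM mice (19–21 g), groups of 10, infected intraperitoneally with 0.5 mL at 5–10× MLD. Four oral dose levels per drug at 1 and 4 h post infection. Mortality followed 7 days; ED50 with 95% confidence limits by Bliss method.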

SMILES | ED50 [mg/kg]
NCC1CN(c2nc3c(cc2F)c(=O)c(C(=O)O)cn3C2CC2)C/C1=N\OC(F)F (racemic) | 14.3

Tested on: Pseudomonas aeruginosa
Assay: Antibacterial activity against Pseudomonas aeruginosa 10-1 infected KM mouse systemic infection model assessed as decrease in mouse mortality administered orally twice after 1 and 4 hrs post infection measured up to 7 days
Format: functional
Details: 10-1, po
Summary of the method: as §3

SMILES | ED50 [mg/kg]
NCC1CN(c2nc3c(cc2F)c(=O)c(C(=O)O)cn3C2CC2)C/C1=N\OC(F)F (racemic) | 21.3

Tested on: Pseudomonas aeruginosa
Assay: Antibacterial activity against Pseudomonas aeruginosa 10-3 after 18 hrs by two fold serial dilution method
Format: functional
Details: 10-3, 18 h
Summary of the method: as §2

SMILES | MIC [µg/mL]
NCC1CN(c2nc3c(cc2F)c(=O)c(C(=O)O)cn3C2CC2)C/C1=N\OC(F)F (racemic) | 4 (≈ 9.4 µM)

Tested on: Pseudomonas aeruginosa
Assay: Ratio of ciprofloxacin ED50 to compound ED50 for Pseudomonas aeruginosa 10-1 infected KM mouse systemic infection model
Format: functional
Details: not given

SMILES | Ratio ED50
NCC1CN(c2nc3c(cc2F)c(=O)c(C(=O)O)cn3C2CC2)C/C1=N\OC(F)F (racemic) | 5.2

Tested on: Enterococcus faecalis
Assay: Antibacterial activity against Enterococcus faecalis 09-2 after 18 hrs by two fold serial dilution method
Format: functional
Details: 09-2, 18 h
Summary of the method: as §2

SMILES | MIC [µg/mL]
NCC1CN(c2nc3c(cc2F)c(=O)c(C(=O)O)cn3C2CC2)C/C1=N\OC(F)F (racemic) | 8 (≈ 18.8 µM)

Tested on: Staphylococcus aureus
Assay: Antibacterial activity against methicillin-resistant Staphylococcus aureus 10-1 after 18 hrs by two fold serial dilution method
Format: functional
Details: 10-1, 18 h
Summary of the method: as §1

SMILES | MIC [µg/mL]
NCC1CN(c2nc3c(cc2F)c(=O)c(C(=O)O)cn3C2CC2)C/C1=N\OC(F)F (racemic) | 16 (≈ 37.6 µM)

Tested on: Pseudomonas aeruginosa
Assay: Ratio of gemifloxacin ED50 to compound ED50 for Pseudomonas aeruginosa 10-1 infected KM mouse systemic infection model
Format: functional
Details: not given

SMILES | Ratio ED50
NCC1CN(c2nc3c(cc2F)c(=O)c(C(=O)O)cn3C2CC2)C/C1=N\OC(F)F (racemic) | 6.1

Tested on: Enterococcus faecium
Assay: Antibacterial activity against Enterococcus faecium 09-2 after 18 hrs by two fold serial dilution method
Format: functional
Details: 09-2, 18 h
Summary of the method: as §2

SMILES | MIC [µg/mL]
NCC1CN(c2nc3c(cc2F)c(=O)c(C(=O)O)cn3C2CC2)C/C1=N\OC(F)F (racemic) | 32 (≈ 75.2 µM)

Tested on: Staphylococcus aureus
Assay: Antibacterial activity against methicillin-sensitive Staphylococcus aureus 10-1 after 18 hrs by two fold serial dilution method
Format: functional
Details: 10-1, 18 h
Summary of the method: as §2

SMILES | MIC [µg/mL]
NCC1CN(c2nc3c(cc2F)c(=O)c(C(=O)O)cn3C2CC2)C/C1=N\OC(F)F (racemic) | 0.015 (≈ 0.0353 µM)

Tested on: Enterococcus faecium
Assay: Antibacterial activity against Enterococcus faecium 09-3 after 18 hrs by two fold serial dilution method
Format: functional
Details: 09-3, 18 h
Summary of the method: as §2

SMILES | MIC [µg/mL]
NCC1CN(c2nc3c(cc2F)c(=O)c(C(=O)O)cn3C2CC2)C/C1=N\OC(F)F (racemic) | 16 (≈ 37.6 µM)

Tested on: Staphylococcus epidermidis
Assay: Antibacterial activity against methicillin-resistant Staphylococcus epidermidis 10-2 after 18 hrs by two fold serial dilution method
Format: functional
Details: 10-2, 18 h
Summary of the method: as §1

SMILES | MIC [µg/mL]
NCC1CN(c2nc3c(cc2F)c(=O)c(C(=O)O)cn3C2CC2)C/C1=N\OC(F)F (racemic) | 0.25 (≈ 0.588 µM)

Tested on: Escherichia coli
Assay: Antibacterial activity against Escherichia coli ATCC 25922 after 18 hrs by two fold serial dilution method
Format: functional
Details: ATCC 25922, 18 h
Summary of the method: as §2

SMILES | MIC [µg/mL]
NCC1CN(c2nc3c(cc2F)c(=O)c(C(=O)O)cn3C2CC2)C/C1=N\OC(F)F (racemic) | 0.008 (≈ 0.0188 µM)

Tested on: Staphylococcus aureus
Assay: Antibacterial activity against Staphylococcus aureus ATCC 25923 after 18 hrs by two fold serial dilution method
Format: functional
Details: ATCC 25923, 18 h
Summary of the method: as §2

SMILES | MIC [µg/mL]
NCC1CN(c2nc3c(cc2F)c(=O)c(C(=O)O)cn3C2CC2)C/C1=N\OC(F)F (racemic) | 0.015 (≈ 0.0353 µM)

Tested on: Staphylococcus aureus
Assay: Antibacterial activity against methicillin-sensitive Staphylococcus aureus 10-6 after 18 hrs by two fold serial dilution method
Format: functional
Details: 10-6, 18 h
Summary of the method: as §2

SMILES | MIC [µg/mL]
NCC1CN(c2nc3c(cc2F)c(=O)c(C(=O)O)cn3C2CC2)C/C1=N\OC(F)F (racemic) | 0.06 (≈ 0.141 µM)

Tested on: Escherichia coli
Assay: Antibacterial activity against Escherichia coli 09-3 after 18 hrs by two fold serial dilution method
Format: functional
Details: 09-3, 18 h
Summary of the method: as §2

SMILES | MIC [µg/mL]
NCC1CN(c2nc3c(cc2F)c(=O)c(C(=O)O)cn3C2CC2)C/C1=N\OC(F)F (racemic) | 16 (≈ 37.6 µM)

Tested on: Staphylococcus aureus
Assay: Antibacterial activity against methicillin-sensitive Staphylococcus aureus 10-4 after 18 hrs by two fold serial dilution method
Format: functional
Details: 10-4, 18 h
Summary of the method: as §2

SMILES | MIC [µg/mL]
NCC1CN(c2nc3c(cc2F)c(=O)c(C(=O)O)cn3C2CC2)C/C1=N\OC(F)F (racemic) | 0.5 (≈ 1.18 µM)

Tested on: Staphylococcus epidermidis
Assay: Ratio of gemifloxacin ED50 to compound ED50 for methicillin-resistant Staphylococcus epidermidis 10-4 infected KM mouse systemic infection model
Format: functional
Details: not given

SMILES | Ratio ED50
NCC1CN(c2nc3c(cc2F)c(=O)c(C(=O)O)cn3C2CC2)C/C1=N\OC(F)F (racemic) | 1.4

Tested on: Staphylococcus aureus
Assay: Antibacterial activity against methicillin-resistant Staphylococcus aureus 10-4 after 18 hrs by two fold serial dilution method
Format: functional
Details: 10-4, 18 h
Summary of the method: as §1

SMILES | MIC [µg/mL]
NCC1CN(c2nc3c(cc2F)c(=O)c(C(=O)O)cn3C2CC2)C/C1=N\OC(F)F (racemic) | 32 (≈ 75.2 µM)

Tested on: Staphylococcus epidermidis
Assay: Antibacterial activity against methicillin-sensitive Staphylococcus epidermidis 10-1 after 18 hrs by two fold serial dilution method
Format: functional
Details: 10-1, 18 h
Summary of the method: as §2

SMILES | MIC [µg/mL]
NCC1CN(c2nc3c(cc2F)c(=O)c(C(=O)O)cn3C2CC2)C/C1=N\OC(F)F (racemic) | 64 (≈ 150 µM)

Tested on: Klebsiella pneumoniae
Assay: Antibacterial activity against Klebsiella pneumoniae 10-1 after 18 hrs by two fold serial dilution method
Format: functional
Details: 10-1, 18 h
Summary of the method: as §2

SMILES | MIC [µg/mL]
NCC1CN(c2nc3c(cc2F)c(=O)c(C(=O)O)cn3C2CC2)C/C1=N\OC(F)F (racemic) | 0.015 (≈ 0.0353 µM)

Tested on: Escherichia coli
Assay: Antibacterial activity against Escherichia coli 09-1 after 18 hrs by two fold serial dilution method
Format: functional
Details: 09-1, 18 h
Summary of the method: as §2

SMILES | MIC [µg/mL]
NCC1CN(c2nc3c(cc2F)c(=O)c(C(=O)O)cn3C2CC2)C/C1=N\OC(F)F (racemic) | 16 (≈ 37.6 µM)

Tested on: Klebsiella pneumoniae
Assay: Antibacterial activity against Klebsiella pneumoniae 10-3 after 18 hrs by two fold serial dilution method
Format: functional
Details: 10-3, 18 h
Summary of the method: as §2

SMILES | MIC [µg/mL]
NCC1CN(c2nc3c(cc2F)c(=O)c(C(=O)O)cn3C2CC2)C/C1=N\OC(F)F (racemic) | 0.5 (≈ 1.18 µM)
